Test results from ChEMBL document CHEMBL1122121, “Synthesis and biological activity of 5'-substituted 5-fluoropyrimidine nucleosides” (J Med Chem, 1982).

Columns and labels:
CCRF-CEM [1] = experiment: Concentration required for the 50% inhibition of growth of CCRF-CEM human leukemia cells in culture; assay type: functional, cell-based
How it was run: (§1)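 10^5 mycoplasma-free L1210 or CCRF-CEM cells grown 48 h in RPMI 1640 with 10% fetal calf serum containing compound, then counted. Value is concentration giving 50% growth inhibition. Compounds were purified by preparative TLC until no FUrd was detectable by HPLC. Highest concentration noted was 10^-4 M.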

L1210 [2] = experiment: Antitumor activity against L1210 leukemia cells in mice at a dose of 100 mg/kg (ip) expressed as change in the body weight after 7 days; assay type: functional, Mus musculus
How it was run: (§2)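 Female DBA/2 mice (18–22 g), groups of five, implanted ip with 10^5 L1210 cells on day 0. Compound in PBS given ip (0.2 mL) once daily days 1–5. Controls got PBS. Mice weighed on days 1 and 7. Weight change expressed as percentage of initial weight.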

L1210 [3] = experiment: Concentration required for the 50% inhibition of growth of L1210 mouse leukemia cells in culture; assay type: functional, cell-based; how it was run: as §1
L1210 [4] = experiment: Antitumor activity against L1210 leukemia cells in mice at a dose of 150 mg/kg (ip) expressed as change in the body weight after 7 days; assay type: functional, Mus musculus; how it was run: as §2
L1210 [5] = experiment: Antitumor activity against L1210 leukemia cells in mice at a dose of 250 mg/kg (ip) expressed as change in the body weight after 7 days; assay type: functional, Mus musculus; how it was run: as §2
Mus musculus [6] = experiment: Percent increase in life span(ILS) was measured in mice at a dose of 100 mg/kg; assay type: functional
How it was run: (§3)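 Female DBA/2 mice (18–22 g), groups of five, implanted ip on day 0 with 10^5 L1210 leukemia cells. Compound dissolved in PBS and given ip daily on days 1–5 (q.d. 1–5). Controls received PBS. Mice were weighed on days 1 and 7. Read-outs were mean mortality and percent increase in life span.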

Mus musculus [7] = experiment: Percent increase in life span(ILS) was measured in mice at a dose of 150 mg/kg; assay type: functional; how it was run: as §3
Mus musculus [8] = experiment: Percent increase in life span(ILS) was measured in mice at a dose of 250 mg/kg; assay type: functional; how it was run: as §3
Mus musculus [9] = experiment: Mortality rate was measured at a dose of 100 mg/kg; assay type: functional; how it was run: as §3
Mus musculus [10] = experiment: Mortality rate was measured at a dose of 150 mg/kg; assay type: functional; how it was run: as §3
Mus musculus [11] = experiment: Mortality rate was measured at a dose of 250 mg/kg; assay type: functional; how it was run: as §3
CCRF-CEM [12] = experiment: Concentration required for the 50% inhibition of growth of CCRF-CEM human leukemia cells in culture; No growth inhibition was observed at a concentration of 10^-4 M; assay type: functional, cell-based; how it was run: as §1
L1210 [13] = experiment: Concentration required for the 50% inhibition of growth of L1210 mouse leukemia cells in culture; No growth inhibition was observed at a concentration of 10^-4 M; assay type: functional, cell-based; how it was run: as §1

SMILES	IC50 (CCRF-CEM [1]) [µM]	Change of body weight (L1210 [2]) [%]	IC50 (L1210 [3]) [µM]	Change of body weight (L1210 [4]) [%]	Change of body weight (L1210 [5]) [%]	ILS at 100 mg/kg (Mus musculus [6]) [%]	ILS at 150 mg/kg (Mus musculus [7]) [%]	ILS at 250 mg/kg (Mus musculus [8]) [%]	Mean survival time (Mus musculus [9]) [days]	Mean day of death (Mus musculus [10]) [days]	Mean day of death (Mus musculus [11]) [days]	IC50 (CCRF-CEM [12])	IC50 (L1210 [13])
O=c1[nH]c(=O)n(C2O[C@H](CI)[C@@H](O)[C@H]2O)cc1F (some centres not stated)	27	0	5										
O=c1[nH]c(=O)n(C2O[C@H](CCl)[C@@H](O)[C@H]2O)cc1F (some centres not stated)		-0.8	3.4	-3.5	-4.6	47	51	64	15.6	16	17.4		
NC[C@H]1OC(n2cc(F)c(=O)[nH]c2=O)[C@H](O)[C@@H]1O (some centres not stated)	49	1.8	8.7	-5.5	-0.9	17	19	28	12.4	12.8	13.6		
O=c1[nH]cc(F)c(=O)[nH]1 [FLUOROURACIL]	5		0.5										
CS(=O)(=O)OC[C@H]1OC(n2cc(F)c(=O)[nH]c2=O)[C@H](O)[C@@H]1O (some centres not stated)	0.66	0	0.32	1.3	-1.7	26	40	58	13.4	14.8	16.8		
Cc1ccc(S(=O)(=O)OC[C@H]2OC(n3cc(F)c(=O)[nH]c3=O)[C@H](O)[C@@H]2O)cc1 (some centres not stated)	1.8		0.46										
C[C@H]1O[C@@H](n2cc(F)c(=O)[nH]c2=O)[C@H](O)[C@@H]1O [DOXIFLURIDINE]	22	5.7	3.6	4.8	0	8	13	20	11.4	12	12.8		
O=c1[nH]c(=O)n([C@@H]2O[C@H](CO)[C@@H](O)[C@H]2O)cc1F [5-FLUOROURIDINE]	0.05		0.005										
O=c1[nH]c(=O)n(C2O[C@H](CBr)[C@@H](O)[C@H]2O)cc1F (some centres not stated)	3.1	1.7	0.8		-1.8	34	41	34	14.2	15	14.2		
O=c1[nH]c(=O)n(C2O[C@H](CO[N+](=O)[O-])[C@@H](O)[C@H]2O)cc1F (some centres not stated)												No inhibition	No inhibition
O=c1[nH]c(=O)n(C2O[C@H](CF)[C@@H](O)[C@H]2O)cc1F (some centres not stated)	140	-5.6	29	0.9	2.3	32	30	58	14	13.8	16.8		
[N-]=[N+]=NC[C@H]1OC(n2cc(F)c(=O)[nH]c2=O)[C@H](O)[C@@H]1O (some centres not stated)	350		170										
